Reference: ChEMBL document CHEMBL1909556, “Synthesis and properties of novel 2'-O-alkoxymethyl-modified nucleic acids” (Bioorg Med Chem Lett, 2011)
The source made the active and inactive calls. The rule behind the calls is not given here.

Key:
Nucleic Acid [1] = experiment: Binding affinity to A12 RNA assessed as change in melting temperature at 2 uM compound at pH 7; format: nucleic-acid assay
[2] = Nuclease stability of compound assessed as snake venom phosphodiesterase-mediated degradation at 10 uM after 2 hrs by RP-HPLC analysis; format: physicochemical
Outline: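 Snake venom phosphodiesterase digestion at 4 × 10^-4 units/ml of 10 μM oligoribonucleotide for 2 h. Buffer was 50 mM Tris-HCl pH 8.5 with 72 mM NaCl and 14 mM MgCl2. The degradation ratio was estimated by reversed-phase HPLC.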

Nucleic Acid [3] = experiment: Binding affinity to dA12 DNA assessed as change in melting temperature at 2 uM compound at pH 7; format: nucleic-acid assay

Structure (SMILES)	ΔTm (Nucleic Acid [1])	Stability [2]	Activity (Nucleic Acid [3])
O=c1ccn([C@@H]2O[C@H](COP(=O)(O)O[C@H]3[C@@H](O)[C@H](n4ccc(=O)[nH]c4=O)O[C@@H]3COP(=O)(O)O[C@H]3[C@@H](O)[C@H](n4ccc(=O)[nH]c4=O)O[C@@H]3COP(=O)(O)O[C@H]3[C@@H](O)[C@H](n4ccc(=O)[nH]c4=O)O[C@@H]3COP(=O)(O)O[C@H]3[C@@H](O)[C@H](n4ccc(=O)[nH]c4=O)O[C@@H]3COP(=O)(O)O[C@H]3[C@@H](O)[C@H](n4ccc(=O)[nH]c4=O)O[C@@H]3COP(=O)(O)O[C@H]3[C@@H](O)[C@H](n4ccc(=O)[nH]c4=O)O[C@@H]3COP(=O)(O)O[C@H]3[C@@H](O)[C@H](n4ccc(=O)[nH]c4=O)O[C@@H]3COP(=O)(O)O[C@H]3[C@@H](O)[C@H](n4ccc(=O)[nH]c4=O)O[C@@H]3COP(=O)(O)O[C@H]3[C@@H](O)[C@H](n4ccc(=O)[nH]c4=O)O[C@@H]3COP(=O)(O)O[C@H]3[C@@H](O)[C@H](n4ccc(=O)[nH]c4=O)O[C@@H]3COP(=O)(O)O[C@H]3[C@@H](O)[C@H](n4ccc(=O)[nH]c4=O)O[C@@H]3CO)[C@@H](O)[C@H]2O)c(=O)[nH]1	0 °C		
CCOCO[C@@H]1[C@H](O)[C@@H](COP(=O)(O)O[C@H]2[C@@H](OCOCC)[C@H](n3ccc(=O)[nH]c3=O)O[C@@H]2COP(=O)(O)O[C@H]2[C@@H](OCOCC)[C@H](n3ccc(=O)[nH]c3=O)O[C@@H]2COP(=O)(O)O[C@H]2[C@@H](OCOCC)[C@H](n3ccc(=O)[nH]c3=O)O[C@@H]2COP(=O)(O)O[C@H]2[C@@H](OCOCC)[C@H](n3ccc(=O)[nH]c3=O)O[C@@H]2COP(=O)(O)O[C@H]2[C@@H](OCOCC)[C@H](n3ccc(=O)[nH]c3=O)O[C@@H]2COP(=O)(O)O[C@H]2[C@@H](OCOCC)[C@H](n3ccc(=O)[nH]c3=O)O[C@@H]2COP(=O)(O)O[C@H]2[C@@H](OCOCC)[C@H](n3ccc(=O)[nH]c3=O)O[C@@H]2COP(=O)(O)O[C@H]2[C@@H](OCOCC)[C@H](n3ccc(=O)[nH]c3=O)O[C@@H]2COP(=O)(O)O[C@H]2[C@@H](OCOCC)[C@H](n3ccc(=O)[nH]c3=O)O[C@@H]2COP(=O)(O)O[C@H]2[C@@H](OCOCC)[C@H](n3ccc(=O)[nH]c3=O)O[C@@H]2COP(=O)(O)O[C@H]2[C@@H](OCOCC)[C@H](n3ccc(=O)[nH]c3=O)O[C@@H]2CO)O[C@H]1n1ccc(=O)[nH]c1=O	-2.5 °C	Unstable	
O=c1ccn([C@@H]2O[C@H](COP(=O)(O)O[C@H]3[C@@H](OCOCCCl)[C@H](n4ccc(=O)[nH]c4=O)O[C@@H]3COP(=O)(O)O[C@H]3[C@@H](OCOCCCl)[C@H](n4ccc(=O)[nH]c4=O)O[C@@H]3COP(=O)(O)O[C@H]3[C@@H](OCOCCCl)[C@H](n4ccc(=O)[nH]c4=O)O[C@@H]3COP(=O)(O)O[C@H]3[C@@H](OCOCCCl)[C@H](n4ccc(=O)[nH]c4=O)O[C@@H]3COP(=O)(O)O[C@H]3[C@@H](OCOCCCl)[C@H](n4ccc(=O)[nH]c4=O)O[C@@H]3COP(=O)(O)O[C@H]3[C@@H](OCOCCCl)[C@H](n4ccc(=O)[nH]c4=O)O[C@@H]3COP(=O)(O)O[C@H]3[C@@H](OCOCCCl)[C@H](n4ccc(=O)[nH]c4=O)O[C@@H]3COP(=O)(O)O[C@H]3[C@@H](OCOCCCl)[C@H](n4ccc(=O)[nH]c4=O)O[C@@H]3COP(=O)(O)O[C@H]3[C@@H](OCOCCCl)[C@H](n4ccc(=O)[nH]c4=O)O[C@@H]3COP(=O)(O)O[C@H]3[C@@H](OCOCCCl)[C@H](n4ccc(=O)[nH]c4=O)O[C@@H]3COP(=O)(O)O[C@H]3[C@@H](OCOCCCl)[C@H](n4ccc(=O)[nH]c4=O)O[C@@H]3CO)[C@@H](O)[C@H]2OCOCCCl)c(=O)[nH]1	11 °C	Unstable	inactive
O=c1ccn([C@@H]2O[C@H](COP(=O)(O)O[C@H]3[C@@H](OCOCC(F)F)[C@H](n4ccc(=O)[nH]c4=O)O[C@@H]3COP(=O)(O)O[C@H]3[C@@H](OCOCC(F)F)[C@H](n4ccc(=O)[nH]c4=O)O[C@@H]3COP(=O)(O)O[C@H]3[C@@H](OCOCC(F)F)[C@H](n4ccc(=O)[nH]c4=O)O[C@@H]3COP(=O)(O)O[C@H]3[C@@H](OCOCC(F)F)[C@H](n4ccc(=O)[nH]c4=O)O[C@@H]3COP(=O)(O)O[C@H]3[C@@H](OCOCC(F)F)[C@H](n4ccc(=O)[nH]c4=O)O[C@@H]3COP(=O)(O)O[C@H]3[C@@H](OCOCC(F)F)[C@H](n4ccc(=O)[nH]c4=O)O[C@@H]3COP(=O)(O)O[C@H]3[C@@H](OCOCC(F)F)[C@H](n4ccc(=O)[nH]c4=O)O[C@@H]3COP(=O)(O)O[C@H]3[C@@H](OCOCC(F)F)[C@H](n4ccc(=O)[nH]c4=O)O[C@@H]3COP(=O)(O)O[C@H]3[C@@H](OCOCC(F)F)[C@H](n4ccc(=O)[nH]c4=O)O[C@@H]3COP(=O)(O)O[C@H]3[C@@H](OCOCC(F)F)[C@H](n4ccc(=O)[nH]c4=O)O[C@@H]3COP(=O)(O)O[C@H]3[C@@H](OCOCC(F)F)[C@H](n4ccc(=O)[nH]c4=O)O[C@@H]3CO)[C@@H](O)[C@H]2OCOCC(F)F)c(=O)[nH]1	3.5 °C		
N#CCCOCO[C@@H]1[C@H](O)[C@@H](COP(=O)(O)O[C@H]2[C@@H](OCOCCC#N)[C@H](n3ccc(=O)[nH]c3=O)O[C@@H]2COP(=O)(O)O[C@H]2[C@@H](OCOCCC#N)[C@H](n3ccc(=O)[nH]c3=O)O[C@@H]2COP(=O)(O)O[C@H]2[C@@H](OCOCCC#N)[C@H](n3ccc(=O)[nH]c3=O)O[C@@H]2COP(=O)(O)O[C@H]2[C@@H](OCOCCC#N)[C@H](n3ccc(=O)[nH]c3=O)O[C@@H]2COP(=O)(O)O[C@H]2[C@@H](OCOCCC#N)[C@H](n3ccc(=O)[nH]c3=O)O[C@@H]2COP(=O)(O)O[C@H]2[C@@H](OCOCCC#N)[C@H](n3ccc(=O)[nH]c3=O)O[C@@H]2COP(=O)(O)O[C@H]2[C@@H](OCOCCC#N)[C@H](n3ccc(=O)[nH]c3=O)O[C@@H]2COP(=O)(O)O[C@H]2[C@@H](OCOCCC#N)[C@H](n3ccc(=O)[nH]c3=O)O[C@@H]2COP(=O)(O)O[C@H]2[C@@H](OCOCCC#N)[C@H](n3ccc(=O)[nH]c3=O)O[C@@H]2COP(=O)(O)O[C@H]2[C@@H](OCOCCC#N)[C@H](n3ccc(=O)[nH]c3=O)O[C@@H]2COP(=O)(O)O[C@H]2[C@@H](OCOCCC#N)[C@H](n3ccc(=O)[nH]c3=O)O[C@@H]2CO)O[C@H]1n1ccc(=O)[nH]c1=O	2.8 °C	Stable	
O=c1ccn([C@@H]2O[C@H](COP(=O)(O)O[C@H]3[C@@H](OCOCC(Cl)(Cl)Cl)[C@H](n4ccc(=O)[nH]c4=O)O[C@@H]3COP(=O)(O)O[C@H]3[C@@H](OCOCC(Cl)(Cl)Cl)[C@H](n4ccc(=O)[nH]c4=O)O[C@@H]3COP(=O)(O)O[C@H]3[C@@H](OCOCC(Cl)(Cl)Cl)[C@H](n4ccc(=O)[nH]c4=O)O[C@@H]3COP(=O)(O)O[C@H]3[C@@H](OCOCC(Cl)(Cl)Cl)[C@H](n4ccc(=O)[nH]c4=O)O[C@@H]3COP(=O)(O)O[C@H]3[C@@H](OCOCC(Cl)(Cl)Cl)[C@H](n4ccc(=O)[nH]c4=O)O[C@@H]3COP(=O)(O)O[C@H]3[C@@H](OCOCC(Cl)(Cl)Cl)[C@H](n4ccc(=O)[nH]c4=O)O[C@@H]3COP(=O)(O)O[C@H]3[C@@H](OCOCC(Cl)(Cl)Cl)[C@H](n4ccc(=O)[nH]c4=O)O[C@@H]3COP(=O)(O)O[C@H]3[C@@H](OCOCC(Cl)(Cl)Cl)[C@H](n4ccc(=O)[nH]c4=O)O[C@@H]3COP(=O)(O)O[C@H]3[C@@H](OCOCC(Cl)(Cl)Cl)[C@H](n4ccc(=O)[nH]c4=O)O[C@@H]3COP(=O)(O)O[C@H]3[C@@H](OCOCC(Cl)(Cl)Cl)[C@H](n4ccc(=O)[nH]c4=O)O[C@@H]3COP(=O)(O)O[C@H]3[C@@H](OCOCC(Cl)(Cl)Cl)[C@H](n4ccc(=O)[nH]c4=O)O[C@@H]3CO)[C@@H](O)[C@H]2OCOCC(Cl)(Cl)Cl)c(=O)[nH]1	-0.8 °C	Unstable	
O=c1ccn([C@@H]2O[C@H](COP(=O)(O)O[C@H]3[C@@H](OCOCC(F)(F)F)[C@H](n4ccc(=O)[nH]c4=O)O[C@@H]3COP(=O)(O)O[C@H]3[C@@H](OCOCC(F)(F)F)[C@H](n4ccc(=O)[nH]c4=O)O[C@@H]3COP(=O)(O)O[C@H]3[C@@H](OCOCC(F)(F)F)[C@H](n4ccc(=O)[nH]c4=O)O[C@@H]3COP(=O)(O)O[C@H]3[C@@H](OCOCC(F)(F)F)[C@H](n4ccc(=O)[nH]c4=O)O[C@@H]3COP(=O)(O)O[C@H]3[C@@H](OCOCC(F)(F)F)[C@H](n4ccc(=O)[nH]c4=O)O[C@@H]3COP(=O)(O)O[C@H]3[C@@H](OCOCC(F)(F)F)[C@H](n4ccc(=O)[nH]c4=O)O[C@@H]3COP(=O)(O)O[C@H]3[C@@H](OCOCC(F)(F)F)[C@H](n4ccc(=O)[nH]c4=O)O[C@@H]3COP(=O)(O)O[C@H]3[C@@H](OCOCC(F)(F)F)[C@H](n4ccc(=O)[nH]c4=O)O[C@@H]3COP(=O)(O)O[C@H]3[C@@H](OCOCC(F)(F)F)[C@H](n4ccc(=O)[nH]c4=O)O[C@@H]3COP(=O)(O)O[C@H]3[C@@H](OCOCC(F)(F)F)[C@H](n4ccc(=O)[nH]c4=O)O[C@@H]3COP(=O)(O)O[C@H]3[C@@H](OCOCC(F)(F)F)[C@H](n4ccc(=O)[nH]c4=O)O[C@@H]3CO)[C@@H](O)[C@H]2OCOCC(F)(F)F)c(=O)[nH]1	4.5 °C		
O=c1ccn([C@@H]2O[C@H](COP(=O)(O)O[C@H]3[C@@H](OCOCC(Cl)Cl)[C@H](n4ccc(=O)[nH]c4=O)O[C@@H]3COP(=O)(O)O[C@H]3[C@@H](OCOCC(Cl)Cl)[C@H](n4ccc(=O)[nH]c4=O)O[C@@H]3COP(=O)(O)O[C@H]3[C@@H](OCOCC(Cl)Cl)[C@H](n4ccc(=O)[nH]c4=O)O[C@@H]3COP(=O)(O)O[C@H]3[C@@H](OCOCC(Cl)Cl)[C@H](n4ccc(=O)[nH]c4=O)O[C@@H]3COP(=O)(O)O[C@H]3[C@@H](OCOCC(Cl)Cl)[C@H](n4ccc(=O)[nH]c4=O)O[C@@H]3COP(=O)(O)O[C@H]3[C@@H](OCOCC(Cl)Cl)[C@H](n4ccc(=O)[nH]c4=O)O[C@@H]3COP(=O)(O)O[C@H]3[C@@H](OCOCC(Cl)Cl)[C@H](n4ccc(=O)[nH]c4=O)O[C@@H]3COP(=O)(O)O[C@H]3[C@@H](OCOCC(Cl)Cl)[C@H](n4ccc(=O)[nH]c4=O)O[C@@H]3COP(=O)(O)O[C@H]3[C@@H](OCOCC(Cl)Cl)[C@H](n4ccc(=O)[nH]c4=O)O[C@@H]3COP(=O)(O)O[C@H]3[C@@H](OCOCC(Cl)Cl)[C@H](n4ccc(=O)[nH]c4=O)O[C@@H]3COP(=O)(O)O[C@H]3[C@@H](OCOCC(Cl)Cl)[C@H](n4ccc(=O)[nH]c4=O)O[C@@H]3CO)[C@@H](O)[C@H]2OCOCC(Cl)Cl)c(=O)[nH]1	10.8 °C	Unstable	inactive
